Experiment [1] has as its target Mitogen-activated protein kinase 8 (Homo sapiens) (UniProt P45983). The experiment is described as follows: Inhibition of human c-Jun N-terminal kinase-1 alpha-1 at 30 uM. An outline of the steps: (§1)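 Kinase activity assayed with ATP at 100 µM, deliberately higher than usual assay ATP levels because the inhibitors are assumed ATP-competitive. Results are reported as percent inhibition of each kinase.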

For experiment [2], the target named is Dual specificity mitogen-activated protein kinase kinase 1 (Homo sapiens) (UniProt Q02750). The experiment is described as follows: Inhibition of human Mitogen activated protein kinase kinase 1 (MEK1) at 30 uM. An outline of the steps: as §1
Experiment [3] concerns the target cAMP-dependent protein kinase (PKA) (Homo sapiens) (UniProt P22694+P17612+P22612). The experiment is described as follows: Inhibition of human cAMP-dependent protein kinase (PKA). The note with it: concentration not given here. In kind it is protein assay. Further details: concentration or dose not given beside the values.
For experiment [4], the target named is Mitogen-activated protein kinase 14 (Homo sapiens) (UniProt Q16539). As to the kind of experiment: Inhibition of human stress-activated protein kinase-2 alpha (p38 MAP-kinase) at 30 uM. An outline of the steps: as §1
The target in experiment [5] is Tyrosine-protein kinase Lck (Homo sapiens) (UniProt P06239). As to the kind of experiment: Inhibition of human lymphocyte protein tyrosine kinase Lck at 30 uM. An outline of the steps:
as §1

The target in experiment [6] is RAC-alpha serine/threonine-protein kinase (Homo sapiens) (UniProt P31749). The experiment is described as follows: Inhibition of human Protein kinase B alpha at 30 uM. An outline of the steps:
as §1

Experiment [7] deals with Mitogen-activated protein kinase 9 (Homo sapiens) (UniProt P45984). The experiment is described as follows: Inhibition of human c-Jun N-terminal kinase-2 alpha-2 at 30 uM. An outline of the steps: as §1
Chain of Mitogen-activated protein kinase 9 (Homo sapiens) (P45984 whole entry, looked up): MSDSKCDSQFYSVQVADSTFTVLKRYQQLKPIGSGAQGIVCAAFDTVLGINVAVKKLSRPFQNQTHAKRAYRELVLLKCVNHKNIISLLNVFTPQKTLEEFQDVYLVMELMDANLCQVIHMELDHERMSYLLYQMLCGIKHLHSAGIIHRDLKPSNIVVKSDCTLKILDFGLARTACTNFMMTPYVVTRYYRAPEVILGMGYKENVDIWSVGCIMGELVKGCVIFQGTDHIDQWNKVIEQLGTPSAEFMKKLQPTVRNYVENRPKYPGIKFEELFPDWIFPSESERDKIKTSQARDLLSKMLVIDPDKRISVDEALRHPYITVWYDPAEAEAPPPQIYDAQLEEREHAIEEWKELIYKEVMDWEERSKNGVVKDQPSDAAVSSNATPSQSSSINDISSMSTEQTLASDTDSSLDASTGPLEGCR
The target in experiment [8] is Mitogen-activated protein kinase 10 (Rattus norvegicus) (UniProt P49187). The experiment is described as follows: Inhibition of rat c-Jun N-terminal kinase-3 at 30 uM. An outline of the steps:
as §1

The target of experiment [9] is Protein kinase C alpha type (Homo sapiens) (UniProt P17252). The experiment is described as follows: Inhibition of human Protein kinase C alpha. Further details: concentration or dose not given beside the values. To be noted: concentration not given here.
Experiment [10] addresses RAF proto-oncogene serine/threonine-protein kinase (Homo sapiens) (UniProt P04049). The experiment is described as follows: Inhibition of human RAF proto-oncogene serine/threonine-protein kinase at 30 uM. An outline of the steps: as §1
Experiment [11] addresses Ca2+/calmodulin-dependent protein kinase II (CaM kinase II) (Rattus norvegicus) (UniProt P11275+P08413+P15791+P11730). The experiment is described as follows: Inhibition of rat Calcium/calmodulin-dependent protein kinase type II at 30 uM. In kind it is protein assay. An outline of the steps:
as §1

Experiment [12] addresses Glycogen synthase kinase-3 beta (Homo sapiens) (UniProt P49841). As to the kind of experiment: Inhibition of human Glycogen synthase kinase-3 beta at 30 uM. An outline of the steps:
as §1

The target in experiment [13] is Mitogen-activated protein kinase 1 (Homo sapiens) (UniProt P28482). As to the kind of experiment: Inhibition of human Mitogen-activated protein kinase 2 at 30 uM. An outline of the steps: as §1
Chain of Mitogen-activated protein kinase 1 (Homo sapiens) (P28482 whole entry): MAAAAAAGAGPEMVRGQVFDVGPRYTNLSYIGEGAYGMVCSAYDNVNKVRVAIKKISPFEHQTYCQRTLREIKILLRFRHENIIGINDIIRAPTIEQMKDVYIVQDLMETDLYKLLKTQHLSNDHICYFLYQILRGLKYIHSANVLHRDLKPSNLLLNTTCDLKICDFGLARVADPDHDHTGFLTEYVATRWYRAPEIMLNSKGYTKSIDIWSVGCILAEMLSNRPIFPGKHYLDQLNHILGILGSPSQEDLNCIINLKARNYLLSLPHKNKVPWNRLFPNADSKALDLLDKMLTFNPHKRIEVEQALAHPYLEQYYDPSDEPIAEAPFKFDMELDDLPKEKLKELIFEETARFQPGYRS
In experiment [14] the target is Rho-associated protein kinase 2 (Homo sapiens) (UniProt O75116). As to the kind of experiment: Inhibition of human Rho-dependent protein kinase-II at 30 uM.
Chain of Rho-associated protein kinase 2 (Homo sapiens) (O75116 whole entry, looked up): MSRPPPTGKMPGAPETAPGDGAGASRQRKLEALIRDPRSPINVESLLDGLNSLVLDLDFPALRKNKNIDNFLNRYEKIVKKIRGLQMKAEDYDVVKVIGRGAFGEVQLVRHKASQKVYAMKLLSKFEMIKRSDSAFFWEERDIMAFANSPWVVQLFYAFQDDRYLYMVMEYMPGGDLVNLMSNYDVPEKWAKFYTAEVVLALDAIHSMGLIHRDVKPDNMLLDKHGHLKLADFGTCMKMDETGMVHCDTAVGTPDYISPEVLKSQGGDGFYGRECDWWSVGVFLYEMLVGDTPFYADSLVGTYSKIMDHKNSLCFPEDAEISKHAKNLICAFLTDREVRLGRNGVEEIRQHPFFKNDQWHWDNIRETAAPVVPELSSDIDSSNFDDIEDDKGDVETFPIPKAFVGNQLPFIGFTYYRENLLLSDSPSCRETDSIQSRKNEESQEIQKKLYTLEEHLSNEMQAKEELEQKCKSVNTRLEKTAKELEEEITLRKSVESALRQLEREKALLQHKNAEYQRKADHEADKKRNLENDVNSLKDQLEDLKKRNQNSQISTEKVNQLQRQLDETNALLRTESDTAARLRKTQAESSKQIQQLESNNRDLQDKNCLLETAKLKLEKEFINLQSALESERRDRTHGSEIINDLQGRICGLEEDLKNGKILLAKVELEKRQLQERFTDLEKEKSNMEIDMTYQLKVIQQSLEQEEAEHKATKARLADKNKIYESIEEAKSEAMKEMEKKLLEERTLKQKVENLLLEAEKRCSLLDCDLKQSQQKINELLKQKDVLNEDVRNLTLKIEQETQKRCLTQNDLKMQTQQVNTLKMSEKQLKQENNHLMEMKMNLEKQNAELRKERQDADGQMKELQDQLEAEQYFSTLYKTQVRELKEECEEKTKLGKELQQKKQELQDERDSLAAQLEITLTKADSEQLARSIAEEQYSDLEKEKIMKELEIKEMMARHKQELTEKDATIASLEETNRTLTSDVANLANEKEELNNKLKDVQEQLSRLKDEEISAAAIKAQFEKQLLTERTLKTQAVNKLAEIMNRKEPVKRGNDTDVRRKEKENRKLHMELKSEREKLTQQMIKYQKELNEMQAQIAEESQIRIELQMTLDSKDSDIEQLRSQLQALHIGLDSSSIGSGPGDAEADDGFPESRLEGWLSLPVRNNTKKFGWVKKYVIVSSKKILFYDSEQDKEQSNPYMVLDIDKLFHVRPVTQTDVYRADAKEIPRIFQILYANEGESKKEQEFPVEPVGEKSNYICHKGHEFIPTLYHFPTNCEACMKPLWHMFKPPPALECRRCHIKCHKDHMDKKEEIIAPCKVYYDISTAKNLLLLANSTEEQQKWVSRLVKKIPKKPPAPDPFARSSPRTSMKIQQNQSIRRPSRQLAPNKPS

Chain of Mitogen-activated protein kinase 10 (Rattus norvegicus) (P49187 whole entry): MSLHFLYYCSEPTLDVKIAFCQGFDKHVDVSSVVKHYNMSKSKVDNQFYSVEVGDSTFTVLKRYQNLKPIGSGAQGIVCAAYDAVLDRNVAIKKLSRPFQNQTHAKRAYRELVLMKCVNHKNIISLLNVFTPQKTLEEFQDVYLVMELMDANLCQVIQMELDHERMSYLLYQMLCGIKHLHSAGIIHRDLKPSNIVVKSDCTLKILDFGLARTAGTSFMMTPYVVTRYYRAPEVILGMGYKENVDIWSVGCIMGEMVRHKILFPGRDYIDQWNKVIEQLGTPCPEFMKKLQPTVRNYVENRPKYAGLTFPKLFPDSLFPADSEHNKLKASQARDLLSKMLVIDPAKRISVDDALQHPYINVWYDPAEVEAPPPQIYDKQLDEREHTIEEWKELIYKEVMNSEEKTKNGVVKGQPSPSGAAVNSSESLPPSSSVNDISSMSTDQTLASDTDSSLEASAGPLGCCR
Chain of Mitogen-activated protein kinase 8 (Homo sapiens) (P45983 whole entry): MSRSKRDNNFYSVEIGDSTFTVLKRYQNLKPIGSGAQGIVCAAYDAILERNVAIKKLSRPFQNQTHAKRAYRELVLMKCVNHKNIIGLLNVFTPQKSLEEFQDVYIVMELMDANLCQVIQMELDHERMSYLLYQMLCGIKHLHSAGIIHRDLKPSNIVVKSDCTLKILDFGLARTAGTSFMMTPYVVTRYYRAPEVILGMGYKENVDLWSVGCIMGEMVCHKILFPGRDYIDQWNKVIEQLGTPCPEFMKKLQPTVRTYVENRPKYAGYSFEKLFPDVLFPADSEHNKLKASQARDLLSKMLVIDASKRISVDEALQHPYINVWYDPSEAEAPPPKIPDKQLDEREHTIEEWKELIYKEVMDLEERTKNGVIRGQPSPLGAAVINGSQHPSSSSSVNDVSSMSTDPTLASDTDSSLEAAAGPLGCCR
Chain of RAF proto-oncogene serine/threonine-protein kinase (Homo sapiens) (P04049 whole entry): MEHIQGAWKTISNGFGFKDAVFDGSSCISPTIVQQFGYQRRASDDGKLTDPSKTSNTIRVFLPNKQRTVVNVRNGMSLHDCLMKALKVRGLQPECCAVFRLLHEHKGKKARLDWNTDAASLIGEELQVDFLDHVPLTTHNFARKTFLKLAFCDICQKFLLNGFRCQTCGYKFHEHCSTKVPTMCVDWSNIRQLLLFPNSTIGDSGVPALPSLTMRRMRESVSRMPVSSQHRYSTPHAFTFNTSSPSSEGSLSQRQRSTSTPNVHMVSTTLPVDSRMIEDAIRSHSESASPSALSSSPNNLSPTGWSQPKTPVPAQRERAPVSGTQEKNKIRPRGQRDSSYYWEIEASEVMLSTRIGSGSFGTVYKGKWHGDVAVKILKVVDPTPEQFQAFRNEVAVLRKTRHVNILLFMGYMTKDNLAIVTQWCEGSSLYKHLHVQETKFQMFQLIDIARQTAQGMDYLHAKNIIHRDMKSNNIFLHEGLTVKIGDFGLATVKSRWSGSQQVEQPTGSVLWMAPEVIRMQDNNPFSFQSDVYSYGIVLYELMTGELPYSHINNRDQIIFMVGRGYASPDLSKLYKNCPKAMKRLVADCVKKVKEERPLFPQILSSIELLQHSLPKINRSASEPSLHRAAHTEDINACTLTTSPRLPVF
Chain of Tyrosine-protein kinase Lck (Homo sapiens) (P06239 2-509 limits assumed): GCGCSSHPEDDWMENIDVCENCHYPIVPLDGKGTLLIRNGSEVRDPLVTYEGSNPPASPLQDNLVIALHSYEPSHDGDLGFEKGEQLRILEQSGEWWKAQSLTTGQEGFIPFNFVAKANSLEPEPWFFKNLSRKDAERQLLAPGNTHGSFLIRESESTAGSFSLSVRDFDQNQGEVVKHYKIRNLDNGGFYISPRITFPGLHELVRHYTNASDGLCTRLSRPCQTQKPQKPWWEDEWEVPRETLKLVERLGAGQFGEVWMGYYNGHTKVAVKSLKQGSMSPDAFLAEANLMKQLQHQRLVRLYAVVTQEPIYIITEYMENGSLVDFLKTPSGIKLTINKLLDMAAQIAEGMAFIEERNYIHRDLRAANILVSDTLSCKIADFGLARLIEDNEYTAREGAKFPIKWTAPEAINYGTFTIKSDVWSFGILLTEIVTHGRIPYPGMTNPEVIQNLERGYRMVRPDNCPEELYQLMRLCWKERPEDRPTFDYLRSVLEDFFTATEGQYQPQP

As to `COc1ncnc2ncn(Cc3ccc(F)cc3)c12`, the inhibition in experiment [1] came to 0%; in experiment [2], 3%; in experiment [3] it was 7%; in [4], 8%; in experiment [5], 0%; in experiment [6], 0%. Besides, the inhibition was 0% in [7]; 30% in experiment [8]; 7% in experiment [9]; 9% in experiment [10]; 2% in experiment [11]; 5% in experiment [12]. The inhibition was determined as 3% in [13] and 1% in experiment [14].
Take `Fc1ccc(-[n+]2c[nH]c3ncncc32)cc1`: the inhibition in experiment [1] was determined as 1%; in experiment [2], 0%; in experiment [3] it was 0%; in [4], 0%; in experiment [5], 9%; in [6], 0%. In addition, the inhibition worked out at 0% in experiment [7]; 4% in [8]; 2% in experiment [9]; 0% in [10]; 0% in [11]; 0% in experiment [12]. Besides, the values for the inhibition in experiment [13] and in experiment [14] were 0% and 2%, respectively.
Consider `Cn1cnc2c(Nc3ccccc3)ncnc21`, for which the inhibition in experiment [1] turned out to be 0%; in experiment [2], 4%; in experiment [3] it was 0%; in [4], 0%; in experiment [5], 18%; in [6] it was 0%. Besides, the inhibition in experiment [7] was 0%; in experiment [8], 5%; in experiment [9], 2%; in [10] it was 44%; in [11] it was 0%; in experiment [12] it was 26%. The inhibition in [13] stood at 42%; in experiment [14], 0%.
As to `Fc1ccc(Cn2cnc3c(Sc4ccccc4)ncnc32)cc1`, the inhibition in experiment [1] was 0%; in experiment [2] it was 1%; in [3] it was 0%; in experiment [4] it was 67%; in [5] it was 12%; in experiment [6] it was 13%. In addition, the inhibition in [7], in [8], in experiment [9], in experiment [10], in [11] and in experiment [12] was 0% in each case. Besides, the inhibition in experiment [13] worked out at 0%; in experiment [14], 2%.
On to `Cn1c(-c2ccc([S+](C)[O-])cc2)nc2c(Sc3ccc(F)cc3)ncnc21` (stereo unspecified), for which the inhibition in [1] stood at 0%; in experiment [2], 1%; in experiment [3], 4%; in experiment [4], 44%; in [5] it was 30%; in experiment [6] it was 10%. The inhibition in experiment [7] stood at 1%; in experiment [8], 10%; in [9], 15%; in [10] it was 4%; in experiment [11], 12%; in experiment [12], 4%. For the same compound, the inhibition in experiment [13] and in experiment [14] was 0% in each case.
On to `Cn1cnc2c(-c3ccccc3)ncnc21`, for which the inhibition in [1] came out at 9%; in [2], 9%; in [3], 7%; in [4], 16%; in [5], 21%; in experiment [6] it was 15%. The inhibition in experiment [7] was determined as 11%; in experiment [8], 14%; in [9] it was 14%; in [10] it was 12%; in [11] it was 8%; in experiment [12] it was 11%. The inhibition was found to be 9% in experiment [13] and 8% in [14].
As for `Nc1ncnc2ncn(Cc3ccc(F)cc3)c12`, the inhibition in experiment [1] was 4%; in [2] it was 8%; in [3], 7%; in experiment [4] it was 8%; in [5] it was 0%; in experiment [6], 0%. Also, the inhibition came out at 7% in experiment [7]; 25% in experiment [8]; 14% in [9]; 28% in [10]; 8% in [11]; 0% in experiment [12]. Further, the inhibition amounted to 5% in experiment [13] and 6% in experiment [14].
In the case of `Nc1ncnc2c1ncn2Cc1ccccc1`, the inhibition in experiment [1] is 1%; in [2], 7%; in [3], 1%; in [4], 7%; in [5], 19%; in experiment [6] it was 0%. In addition, the inhibition amounted to 0% in [7]; 17% in experiment [8]; 2% in experiment [9]; 25% in [10]; 0% in experiment [11]; 7% in experiment [12]. The inhibition in experiment [13] was 11%; in [14] it was 5%.
Take `CSc1ccc(-c2nc3c(Sc4ccccc4)ncnc3n2C)cc1`: the inhibition in experiment [1] amounted to 0%; in [2] it was 4%; in experiment [3] it was 0%; in [4] it was 11%; in [5], 0%; in [6], 5%. The inhibition in experiment [7] is 1%; in experiment [8], 0%; in experiment [9], 0%; in experiment [10], 5%; in [11] it was 0%; in experiment [12], 3%. Also, the inhibition in experiment [13] and in experiment [14] was 0% throughout.
Take `Nc1ncnc2c1ncn2Cc1ccc(F)cc1`: the inhibition turned out to be 0% in experiment [1]; 7% in [2]; 0% in experiment [3]; 8% in experiment [4]; 22% in experiment [5]; 0% in [6]. The inhibition amounted to 0% in [7]; 9% in experiment [8]; 16% in experiment [9]; 16% in experiment [10]; 9% in experiment [11]; 5% in experiment [12]. The inhibition in experiment [13] and in experiment [14] was 0% throughout.
For the compound `Clc1ncnc2ncn(Cc3ccccc3)c12`, the inhibition was 0% in [1]; 0% in experiment [2]; 0% in [3]; 7% in experiment [4]; 0% in [5]; 0% in [6]. Besides, the inhibition came out at 1% in [7]; 11% in [8]; 12% in experiment [9]; 12% in experiment [10]; 0% in [11]; 9% in [12]. Further, the figures for the inhibition in [13] and in experiment [14] were 1% and 6%, respectively.
On to `CSc1ccc(-c2nc3c(Sc4ccc(F)cc4)ncnc3n2C)cc1`, for which the inhibition in experiment [1] came to 3%; in experiment [2], 4%; in [3], 0%; in experiment [4], 15%; in experiment [5] it was 1%; in experiment [6] it was 0%. Further, the inhibition was found to be 5% in [7]; 3% in experiment [8]; 0% in experiment [9]; 1% in experiment [10]; 7% in experiment [11]; 5% in experiment [12]. Moreover, the inhibition in experiment [13] and in experiment [14] was 0% throughout.
In the case of `Fc1ccc(Cn2cnc3ncnc(Cl)c32)cc1`, the inhibition was 6% in [1]; 4% in experiment [2]; 0% in experiment [3]; 17% in experiment [4]; 0% in [5]; 0% in [6]. Further, the inhibition was 9% in experiment [7]; 21% in [8]; 13% in experiment [9]; 20% in experiment [10]; 8% in experiment [11]; 0% in experiment [12]. Besides, the inhibition in experiment [13] worked out at 1%; in experiment [14] it was 7%.
For the compound `c1ccc(Cn2cnc3c(Sc4ccccc4)ncnc32)cc1`, the inhibition in experiment [1] amounted to 0%; in experiment [2], 6%; in experiment [3] it was 0%; in experiment [4], 64%; in [5], 0%; in experiment [6], 1%. For the same compound, the inhibition in experiment [7] turned out to be 0%; in experiment [8] it was 0%; in experiment [9], 0%; in [10] it was 0%; in experiment [11] it was 3%; in [12], 1%. The inhibition worked out at 0% in [13] and 1% in experiment [14].

These data come from ChEMBL document CHEMBL1141882, “Synthesis and biological testing of purine derivatives as potential ATP-competitive kinase inhibitors” (J Med Chem, 2005).
